Assay results from ChEMBL document CHEMBL1157613, “Salicylic acid based small molecule inhibitor for the oncogenic Src homology-2 domain containing protein tyrosine phosphatase-2 (SHP2)” (J Med Chem, 2010).
Active and inactive are the calls of the source. The calls are words filed in the database; no cut-off is given here.

Legend:
Mus musculus = species on record: Mus musculus; test: Antiproliferative activity against GM-CSF-stimulated C57/BL6 mouse low density BM-MNC expressing SHP2 D61Y mutant assessed as inhibition of hyperproliferation at 10 uM after 16 hrs by [3H]thymidine incorporation assay; format: functional; conditions: C57Bl/6
Outline: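 Marrow low-density mononuclear cells from C57Bl/6 mice (Ficoll), prestimulated 24 h with SCF, G-CSF, Tpo (100 ng/mL), retrovirally transduced 48 h with wild-type SHP2, D61Y or E76K, EGFP-sorted. Starved 4 h in 0.2% BSA; 5 × 10^4 cells cultured 16 h in GM-CSF 0-1 ng/mL ± 10 μM compound, then pulsed with 1.0 μCi [3H]thymidine for 6-8 h; counts per minute; n = 3.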

[1] = molecular target: T1, Tyrosine-protein phosphatase non-receptor type 1 (Homo sapiens, UniProt P18031); test: Inhibition of PTP1B expressed in Escherichia coli assessed as inhibition of p-nitrophenyl phosphate hydrolysis at pH 7 by spectrophotometry
T1 sequence (P18031 whole entry): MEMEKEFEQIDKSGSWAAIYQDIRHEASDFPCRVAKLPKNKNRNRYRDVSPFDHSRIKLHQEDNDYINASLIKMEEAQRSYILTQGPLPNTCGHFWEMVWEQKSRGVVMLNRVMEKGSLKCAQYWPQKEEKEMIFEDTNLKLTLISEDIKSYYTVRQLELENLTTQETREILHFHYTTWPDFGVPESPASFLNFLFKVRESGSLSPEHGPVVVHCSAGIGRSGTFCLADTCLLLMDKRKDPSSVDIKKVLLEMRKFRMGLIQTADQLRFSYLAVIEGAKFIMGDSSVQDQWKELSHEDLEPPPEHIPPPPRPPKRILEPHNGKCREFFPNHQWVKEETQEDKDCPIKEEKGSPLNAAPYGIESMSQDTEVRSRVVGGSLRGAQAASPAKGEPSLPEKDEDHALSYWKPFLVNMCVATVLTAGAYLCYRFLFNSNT

Cn1c(-c2ccccc2)c(-c2cn(CCC(=O)Nc3ccc(-c4ccccc4)cc3)nn2)c2cc(C(=O)O)c(O)cc21
Activity (Mus musculus): Active | IC50 [1]: 14.3 µM
